Screening data: PubChem BioAssay, several laboratories
An excerpt weighted towards active compounds, which were near 3.8% of everything screened.
HSP90 refold inh – inhibitors of HSP90 luciferase refolding in rabbit reticulocyte lysate; AID 1789; inhibition, % at 5.6 µM; luciferase refolding luminescence, 3 h; 290,000 compounds, 0.91% hits;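 active means inhibition above the screen-wide mean plus 3 SD, computed separately per campaign, cut at about 16% in these data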;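 further: 0% = DMSO wells and 100% = 60 µM geldanamycin wells; inhibitors lower the luminescence because luciferase stays unfolded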
HSF1 inh – HSF1 inhibition; NIH3T3-HGL HSE-luciferase, MG132-induced, luminescence 8 h; hits give low values; activity change, negative = inhibition, % at 7.5 µM (by protocol); 300,000 compounds, 0.77% hits;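 active means more than half of replicate wells show activity change below -50%, luminescence cut by over half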;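 further: luciferase reports HSF-1 transcriptional activity via heat shock element; 0% = median of DMSO wells and -100% = zero luminescence signal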
Lipid droplet – modulators of hepatic lipid droplet formation | AID 1656 | AML12 mouse hepatocytes, oleate lipid droplets, BODIPY imaging | 240,000 compounds, 0.4% hits | inhibition, % at 6.5 µM;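 active means lipid droplet intensity inhibited by at least 50%, with more than 500 cells counted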
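System: AML12 hepatocytes (mouse). Probe or stimulus: oleic acid at 100 µM to induce lipid droplet formation. Times: overnight treatment with compound plus oleate. Detection: Image-based BODIPY and DAPI two-channel analysis. Evaluation: percent inhibition of filter-corrected integrated lipid droplet intensity per well.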
HSF1 activator – increases HSF-1 driven luciferase reporter signal; NIH3T3-HGL HSF-1 luciferase reporter, MG132, 8 h; 100% = twice DMSO control signal; activation, % at 9 µM; 300,000 compounds, 1.7% hits;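 active means mean replicate activation of at least 50% with a set share of replicates each reaching 50%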;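 further: 0% = median of the neutral control wells and 100% = twice that signal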
HCV NS3 hel inh – blocks Hepatitis C virus NS3 helicase unwinding; NS3 helicase DNA unwinding, Cy5 molecular beacon fluorescence; inhibition, % at 10.9 µM; 290,000 compounds, 0.56% hits;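 active means inhibition above the mean of all tested compounds plus 3 SD, set per campaign, cut at about 35% in these data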;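 further: 0% = DMSO wells and 100% = thioflavine S control wells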
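Control set: DMSO versus 110 µM thioflavine S; Material: NS3 helicase fragment of HCV; Measured by: Cy5 fluorescence at 0 and 60 min, beacon hairpin quenching; Read-out basis: percent inhibition from t60/t0 fluorescence ratio; Times: reaction time 60 min, 25 °C; Repeats: single replicate; Compound dosing: single dose, 10.9 µM nominal final, DMSO 0.8% final.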
Hep lipid conf – hepatic lipid droplet formation inhibition, confirmed; shares compounds with Lipid droplet; AML12 mouse hepatocytes, BODIPY lipid droplet imaging; droplets induced with 100 µM oleic acid; inhibition, % at 5.2 µM; 870 compounds, 65% hits; AID 463183;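 active means inhibition of lipid droplet metric at least 50%, with more than 300 cells in each of four replicates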;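 further: plate controls were DMSO with oleic acid for no effect and 5 µM Triacsin-C for full effect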
AML12 tox img – counter-screen for cytotoxicity in AML12 mouse hepatocytes | z-score at 5 µM | shares compounds with Lipid droplet | 870 compounds, 3% hits | DAPI nuclear morphology cytotoxicity imaging; hits give high values; cells fed 100 µM oleate overnight; in the data active means z-score above about 6.3;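 further: compound exposure lasted overnight at 37 °C before fixation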
AML12 tox ATP – AML12 hepatocyte cytotoxicity, confirmed. 530 tested, under 10 active. cytotoxicity, % at 50 µM. AML12 mouse hepatocyte viability, ATP luminescence; cells loaded with 100 µM oleic acid. shares compounds with Lipid droplet. AID 463219;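 active means cytotoxicity above 50% in each of four replicates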;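 further: compound exposure lasted overnight at 37 °C before the ATP read; 0% = DMSO-treated cells and 100% = wells with no cells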
An asterisk follows results filed as active; / = not tested or not shown.

SMILES	HSP90 refold inh	HSF1 inh	Lipid droplet	HSF1 activator	HCV NS3 hel inh	Hep lipid conf	AML12 tox img	AML12 tox ATP
COc1cccc(/C=C(/C#N)c2nc3ccccc3[nH]2)c1OC(C)C(=O)O (centres undefined)	-2.5	6.6	2.1	9.8	-2.8	/	/	/
Cc1ccc(NC(=O)C2CCCN(S(=O)(=O)c3c(C)noc3/C=C/N(C)C)C2)cc1F (centres undefined)	0.5	/	56.9*	/	18.1	76.8*	-0.685	8.1
CN(C)c1c(F)cc(C(=O)NCc2ccccc2)cc1F	-1.8	5.8	-10.9	7.1	-12.8	/	/	/
CC(C)(C)c1ccc(-c2nnc(SCC(=O)Nc3sc4c(c3C#N)CCCC4)o2)cc1	-0.2	9.2	57.9*	6.1	27.1	2.0	-1.26	/
O=c1[nH]c(CSc2nnc(-c3ccccc3)n2-c2ccccc2)nc2ccccc12	-1.5	7.4	61.8*	24.9	-9.2	11.4	-0.267	/
CCN1C(=O)/C(=C2\C=Cc3cc(C)ccc3N2CC)OC1=S	-1.7	0.5	67.7*	16.8	-5.2	73.5*	-0.404	2.0
CC(C)(C)NC(=O)N1CCC(CO)(Cc2ccccc2Cl)CC1	2.8	-0.6	2.7	8.9	-8.4	/	/	/
COC(=O)c1cn(C(=O)OC)c2ccccc12	-3.2	-2.2	-17.1	0.1	3.9	/	/	/
CCOc1ccc(CCNC(=O)CS(=O)Cc2nc(-c3ccccc3C)oc2C)cc1OCC (centres undefined)	2.8	-5.7	61.3*	3.2	-2.8	89.4*	-0.186	13.3
COc1ccc2c(c1)c(CC(=O)Nc1ccc(C(C)=O)cc1)c(C)n2C(=O)c1ccc(Cl)cc1	-2.3	4.0	72.9*	18.8	-10.2	77.1*	-0.587	4.9
CNc1nc(C)c(C(=O)c2ccc(Cl)cc2)s1	0.9	-1.5	65.4*	-2.0	5.6	21.7	-0.138	/
Oc1ccc2ccccc2c1N=Nc1ccccc1F	10.9	11.7	93.4*	21.2	-1.5	95.2*	0.839	/
Cc1noc(C)c1CSCC(=O)N(C)CC(=O)Nc1ccccc1Br	/	-2.9	/	4.9	/	/	/	/
CCOc1ccc(CCNC(=O)CCNC(=O)c2ccccc2Cl)cc1OCC	-2.0	-7.4	67.7*	-3.6	-0.8	88.0*	0.706	12.8
COc1ccccc1N=c1sc2ccccc2n1C	-8.7	4.7	-2.8	17.1	-0.3	/	/	/
COc1ccc(/C=C2\CCc3c2nc2ccccc2c3C(=O)O)cc1OC	-3.2	15.8	-0.8	20.3	14.1	/	/	/
O=C(Cc1ccccc1)NCC(=O)OCc1cccc([N+](=O)[O-])c1	-2.9	2.7	-7.7	7.5	1.7	/	/	/
CCCCn1c(N)c(N(CCOC)C(=O)COC(=O)COc2cc(C)ccc2Cl)c(=O)[nH]c1=O	/	-8.7	/	-10.3	/	/	/	/
COc1ccccc1OCc1ccc(C(=O)Nc2ccc(Cl)cn2)o1	-2.1	8.9	-3.3	38.0	3.9	/	/	/
O=C(N/N=C/c1cn(-c2cccs2)nc1-c1ccccc1)c1ccccc1Br	3.3	16.1	10.8	37.2	-0.8	/	/	/
COc1ccc(NC(=O)Cc2c(Sc3ccccc3)c3ccccc3n2C)cc1	-0.3	-0.5	61.1*	8.1	4.8	90.6*	0.35	8.1
COc1ccc(/C=N/Nc2nc3ccccc3o2)cc1O	8.7	18.5	19.9	32.9	-4.7	/	/	/
C=C(C)C1CC=C(C)/C(=N/Nc2ccccc2[N+](=O)[O-])C1 (centres undefined)	-0.8	-4.5	78.2*	-4.6	-8.9	114.7*	-0.403	2.5
CCOC(=O)/C(C(=O)Nc1ccccc1Cl)=C1/NC(C)(C)Cc2ccccc21	-2.0	-2.0	52.9*	-5.5	-3.0	32.1	0.345	/
Cc1nn(-c2ccc([N+](=O)[O-])cc2)c2c1C(c1cccc(Br)c1)N1C(=N2)C(=O)Nc2ccccc21 (centres undefined)	-2.1	-3.1	117.5*	-10.2	2.5	82.4*	0.122	-5.0
SMILES	HSP90 refold inh	HSF1 inh	Lipid droplet	HSF1 activator	HCV NS3 hel inh	Hep lipid conf	AML12 tox img	AML12 tox ATP
CCCCCCOc1ccc(/C=C/C(=O)N2CCOCC2)cc1OC	-3.0	4.4	-1.0	17.4	-3.5	/	/	/
CCOc1ccc2ccccc2c1/C=N/NC(=O)CNC(=O)C(c1ccccc1)c1ccccc1	3.3	5.8	82.1*	6.2	-29.1	91.6*	-0.224	-3.4
O=C(CSc1nc2ccccc2nc1N1CCCCC1)Nc1ccc(F)cc1	3.6	9.9	6.8	2.3	-18.1	/	/	/
CCOc1ccccc1NC(=O)CCCNC(=O)c1ccc(Cl)cc1	5.8	4.0	73.2*	5.1	-4.8	77.8*	0.086	8.6
O=C(c1nn2c(C(F)(F)F)cc(-c3cccs3)nc2c1Br)N1CCCc2ccccc21	-3.7	-0.4	60.1*	-1.7	2.4	101.3*	-1.25	26.7
COc1cc(/C=C2/C(=O)N(c3ccc(C(=O)O)cc3)N=C2C)cc(OC)c1O	3.6	-2.9	6.7	-3.9	21.8	/	/	/
Nc1cccc(CCc2ccncc2)c1	-1.3	1.8	4.0	-5.7	-2.4	/	/	/
CCCCOc1ccc(N(CC(=O)NCc2ccccc2)C(=O)c2csnn2)cc1	2.1	14.2	-37.4	16.1	11.4	/	/	/
O=C1CN(C(=O)Cn2ncc(Cl)c(Cl)c2=O)c2ccccc2N1	2.0	35.9	126.3*	34.3	-3.5	-0.2	0.66	/
Cc1ccc(S(=O)(=O)/N=C(/Nc2nc(C)cc(C)n2)N2CCOCC2)cc1	2.4	-1.4	/	3.4	28.7	/	/	/
Cc1c(C#N)c(O)[nH]c(=O)c1N=Nc1ccc(Cl)c(C(=O)O)c1	-2.6	-7.6	-0.6	-3.0	5.2	/	/	/
CCOC(=O)c1cnc(SCC(=O)c2ccc(Cl)cc2)nc1N	4.4	-5.8	-1.1	-13.5	-1.8	/	/	/
CCCCCCNC(=O)c1cn(CC)c2cc(N3CCN(C)CC3)c(F)cc2c1=O	0.4	4.1	52.6*	-10.9	-57.5	27.3	0.62	/
CC1CCN(C(=O)c2ccc3c(c2NCCO)C(=O)c2ccccc2C3=O)CC1	4.3	0.6	67.6*	-3.1	-4.5	109.3*	-0.382	36.5
COc1ccc(S(=O)(=O)N2CCN(Cc3ccc(Cl)cc3)CC2)cc1	2.7	-1.1	-14.6	0.3	1.6	/	/	/
COCCn1c(SCC(=O)Nc2cccc(NC(C)=O)c2)nc2c([nH]c3ccccc32)c1=O	-3.4	-4.5	-5.2	-20.8	-9.5	/	/	/
Cc1ccc(C2(C)NC(=O)N(CC(=O)N(C)CC(=O)Nc3cccc4ccccc34)C2=O)cc1 (centres undefined)	/	-3.7	/	8.6	/	/	/	/
